Our source for the activation values is PubChem BioAssay AID504383 (The Scripps Research Institute Molecular Screening Center, 2011).

Among all 2,500 compounds or so, about 1,200 (48%) were called active.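 How the source made its calls: active means mean activation above the low control average plus 3 SD, as set in the primary screen (cut at about 12% in these data); inactive means the rest.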 So high a share suggests a set chosen from earlier hits. Some of the results follow.

The assay addresses Troponin I, cardiac muscle (Homo sapiens) + Troponin T, cardiac muscle (Homo sapiens) + Troponin C, slow skeletal and cardiac muscles (Homo sapiens) (UniProt P19429+P45379+P63316). The experiment in a line: calcium sensitizers of cardiac thin filaments – biochemical, IANBD-TnC fluorescence, triplicate, confirmation (AID 504383).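 Further: 0% = DMSO at 0.472 mM calcium and 100% = DMSO at 2.9 mM calcium.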 As to conditions: IANBD-labeled cardiac RTF, Ca2+ sensitivity fluorescence; at 7.2 µM; hits give high values; scaled from EC20 to saturating calcium; tested at EC20 calcium, 0.472 mM. In outline:
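material = labelled regulated thin filaments | probe or stimulus = Ca2+ 0.472 mM, EC20 level | dosing = single nominal compound dose of 7.2 µM | schedule = 15 min at 25 °C | signal = fluorescence intensity of labelled filaments | evaluation = fluorescence gain scaled between EC20 and EC100 calcium controls | benchmarks = low control EC20 calcium, high control EC100 calcium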
Consider `COc1cc(/C=C/C(=O)c2ccc3c(c2)OCO3)cc(Cl)c1O`, for which the activation is 15.6% (active).

On to `CCO/C=C1\N=C(c2ccc(F)cc2)OC1=O`, for which the activation was 4.72% (inactive). Regarding `Cc1c(C)c2c(OCC(=O)N3CCC(O)CC3)cc3c(c2oc1=O)CCC(C)(C)O3`, the activation is 3.89% (inactive). Take `C/C(Cn1cnc([N+](=O)[O-])n1)=N\NC(=O)c1cccc(F)c1`: the activation is 8.55% (inactive). `CCn1cc(/C=C/c2cc[n+](C)cc2)c2ccccc21`: the activation is 12.4% (active). Consider `COC(=O)CNC(=O)COC(=O)c1cc(F)c(F)cc1Cl`, for which the activation is 7.53% (inactive).

Turning to `Cc1sc2nc(COC(=O)c3cccc(S(=O)(=O)N(C)c4ccccc4)c3)[nH]c(=O)c2c1C`, the activation is 2.91% (inactive). In the case of `Cc1cc(-n2c(=O)c(C#N)cc3c(=O)n4ccccc4nc32)no1`, the activation was 14.7% (active). With `CCOC(=O)N1CCC(Nc2nc3ccccc3nc2NS(=O)(=O)c2ccc(Cl)cc2)CC1`, the activation was 11.1% (inactive). Consider `O=C(Nc1ccccc1N1CCOCC1)C1CCN(S(=O)(=O)c2ccccc2F)CC1`, for which the activation was 3.08% (inactive). In the case of `COc1ccc(N(C(=O)c2ccc(C)cc2)S(=O)(=O)c2cccs2)cc1`, the activation was 175% (active). In the case of `COc1ccc(S(=O)(=O)N2CN(Cc3ccco3)c3nc4ccccc4nc32)cc1`, the activation is 127% (active). Consider `CC1CC(C)CN(C(=O)Cn2c(-c3nonc3N)nc3ccccc32)C1` (configuration not stated), for which the activation is 4.8% (inactive). The result for `O=C(C1=NN(c2ccccc2)C2C(=O)N(c3ccccc3Cl)C(=O)C12)c1ccccc1` (configuration not stated) reads 13.6% (active).

In the case of `CCCN1CC=C2C(C#N)=C(N)C(C#N)(C#N)C(c3cccc(OC)c3OC)C2C1` (configuration not stated), the activation is 0.08% (inactive). The result for `COc1ccc(C(=O)NCC(=O)N2CCN(C(=O)c3ccco3)CC2)cc1OC` reads 47.6% (active); that for `Cc1cccc(C)c1NC(=O)CNC(=O)Cc1ccc(Br)cc1`, 10.9% (inactive). As for `COc1ccc(/C=C/C(=O)c2nc3ccccc3n2CC(=O)c2ccc(OC)cc2)cc1`, the activation was -1.84% (inactive). With `N#Cc1c(-c2ccccc2F)cc(C2CC2)nc1SCC(=O)c1cccs1`, the activation is 14.3% (active). With `CC(=O)c1cccc(-n2c(CCC(=O)O)ccc2-c2ccccc2)c1`, the activation is 7.99% (inactive).

In the case of `CCN(C(=O)CN1CCCc2cc(C)ccc21)c1c(N)n(Cc2ccccc2)c(=O)[nH]c1=O`, the activation is 6.97% (inactive).

Take `Nc1c(S(=O)(=O)c2ccccc2)c2nc3ccccc3nc2n1Cc1ccco1`: the activation was 79.2% (active).

For the compound `CC(C)C(=O)COc1c2occc2cc2ccc(=O)oc12`, the activation is 1.65% (inactive). Take `COc1ccc(N2CCN(C(=O)c3ccc(OCC4CCCO4)cc3)CC2)cc1` (configuration not stated): the activation is 71% (active).

Consider `CCOc1ccc(CN2CCN(C/C=C/c3ccc(OC)cc3)CC2CCO)cc1` (configuration not stated), for which the activation is 7.69% (inactive). Consider `C=CCOc1ccc(CNc2ccc3[nH]c(=O)[nH]c3c2)cc1OCC`, for which the activation is 25% (active). `CN1CC=C2C(C#N)=C(N)C(C#N)(C#N)C(Cc3ccccc3)C2C1` (configuration not stated): the activation was 12.3% (active).

`O=C(CN1CCc2ccccc2C1)Nc1cc(S(=O)(=O)N2CCOCC2)ccc1N1CCOCC1`: the activation was 8.9% (inactive). In the case of `N#C/C(=C/c1ccc(N2CCCCC2)o1)C(=O)Nc1ccc(Cl)cc1`, the activation is 111% (active). As for `O=C(N/N=C/c1ccc2c(c1)OCO2)/C(=C/c1ccc2c(c1)OCO2)NC(=O)c1ccccc1`, the activation is 11.7% (active). For `C=CCN(C(=O)CNS(=O)(=O)c1ccccc1)C(C(=O)NCCOC)c1ccncc1` (configuration not stated), the activation is 16.9% (active). Regarding `Cc1ccc(CNC(=O)c2ccc(S(=O)(=O)N3CCCCC3)cc2)cc1`, the activation is 6.31% (inactive). The result for `COc1ccc(Nc2cccc3ccccc23)cc1` reads 199% (active). For the compound `CC(=O)c1ccc(NC(=O)CN2C(=O)/C(=C/C=C/c3ccccc3)SC2=S)cc1`, the activation is 13.7% (active). For the compound `COc1cc(N2CCCC2)c(OC)cc1/C=C(/C#N)c1cccc(Br)c1`, the activation is 8.22% (inactive). As to `CCOC(=O)C(=O)Nc1nnc(COc2ccccc2)s1`, the activation is 9.76% (inactive). The result for `COc1ccc(N=Cc2cc3c(cc2O)OC(N)=C(C#N)C3c2ccccc2)cc1` (configuration not stated) reads 95.8% (active); that for `O=C(NC1CC1)c1cccc2c1C(=O)c1ccc(N3CCC(Cc4ccccc4)CC3)cc1S2(=O)=O`, 0.64% (inactive); that for `CCN(CC)CCCNC(=O)CCn1nc(-c2ccc(Cl)cc2)ccc1=O`, 7.9% (inactive). The result for `CCCCN1C(=O)/C(=C/C=C2\Oc3ccccc3N2CC)SC1=S` reads 53.5% (active). Take `O=C(NCCc1ccc(F)cc1)c1cccc2c1C(=O)c1ccc(N3CCC(Cc4ccccc4)CC3)cc1S2(=O)=O`: the activation was 107% (active). The result for `O=C1C(=Cc2ccco2)CCCC1=Cc1ccco1` reads 93.5% (active). As for `O=C(Nc1ccc(N2CCN(C(=O)c3ccco3)CC2)cc1)c1ccc(F)cc1`, the activation was 14.9% (active). Regarding `COc1ccc(Nc2cc(C)nc3ccc(OC)cc23)cc1`, the activation is 4.34% (inactive). The result for `S=C(NCCCN1CCOCC1)Nc1ccc(-c2nc3ccccc3[nH]2)cc1` reads 17% (active).

As for `CN1C(=O)/C(=C\C=C2/CCCN2C)N(C)C1=S`, the activation is 173% (active). With `CC1=C(C#N)C(=O)OC(C)(C)C1`, the activation was 10.4% (inactive). As for `Cc1c(C=O)c2ccccn2c1C(=O)c1cccs1`, the activation is 6.64% (inactive).

Regarding `O=C(NCC(=O)N1CCN(c2ncccn2)CC1)c1ccccc1OC(F)F`, the activation is 0.94% (inactive). As to `CC1(C)CC(CC(=O)Nc2nccs2)(c2ccccc2)CCO1` (configuration not stated), the activation is 604% (active). Take `COc1cc(/C=C/C(=O)CC(=O)/C=C/c2ccc(O)c(OC)c2)ccc1O`: the activation is 9.89% (inactive). For the compound `CCCCN1C(=O)/C(=C/C=C2\SCCN2C)SC1=S`, the activation is 7.61% (inactive). With `CNC(=O)N(O)C1N(C)C(=O)N(CC(=O)OC)C1(C)C` (configuration not stated), the activation is 55.3% (active). As to `CCO[C@@H]1OC(C(=O)O)=C[C@H](c2coc3ccccc3c2=O)[C@H]1CCCO`, the activation is 9.42% (inactive). For `Cn1cnnc1Sc1nc2ccccc2nc1NS(=O)(=O)c1ccccc1`, the activation is 26.2% (active). The result for `O=C(COc1ccc(Cl)cc1)NCc1ccccc1` reads 10.9% (inactive); that for `COc1cccc(F)c1C(=O)NC(=O)Nc1ccc2nc(C)oc2c1`, 252% (active). On to `COc1ccc(/C=N/NC(=O)c2cc(OC)c(OC)c(OC)c2)cc1CN1CCc2cc(OC)c(OC)cc2C1C` (configuration not stated), for which the activation is 28.3% (active). As for `O=c1c(/C=N/Nc2ccccc2)c(Sc2nnnn2-c2ccccc2)nc2ccccn12`, the activation was 2.36% (inactive). In the case of `O=C(COC(=O)c1cc(-c2cccc3ccccc23)nc2ccccc12)NC1CCS(=O)(=O)C1` (configuration not stated), the activation is 13.5% (active). The result for `N#CC(C#N)=C1C=C2C=C(N3CCCCCC3)CCC2CC1` (configuration not stated) reads 5.58% (inactive); that for `CCc1nc(Nc2ccc(O)cc2)c2oc3ccccc3c2n1`, 56.6% (active); that for `COc1ccccc1CNC(=O)COC(=O)c1cccc(S(=O)(=O)N2CCOCC2)c1`, 6.73% (inactive).

For the compound `CC(=O)n1cc(CO)c2ccccc21`, the activation is 262% (active).

Consider `Cc1cc(=O)oc2cc(OCC(=O)OCC(=O)NC(C)C)ccc12`, for which the activation is 14.7% (active). In the case of `Cn1cc(Cl)c(-c2nc3ccccc3[nH]2)n1`, the activation is 20.4% (active). Take `C=CCOc1ccc(/C=C2\SC(=Nc3cccnc3)NC2=O)cc1`: the activation was 6.73% (inactive).
